Data published in ChEMBL document CHEMBL3351600, “Sulfur, selenium and tellurium pseudopeptides: synthesis and biological evaluation” (Bioorg Med Chem, 2014).

Tests used:
MCF7 [1] = test: Cytotoxicity against human MCF7 cells assessed as cell viability after 24 hrs incubation by MTT assay; format: functional, cell-based; conditions: MCF7, 24 h
In short: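 Cell lines came from DSMZ; primary human fibroblasts served as non-cancer controls. Cells were grown in medium with 10% FCS, seeded at 50,000 cells/ml, and grown 2 days at 37 °C, 10% CO2. Serial dilutions were then added for 24 h. MTT (final 0.5 mg/ml) was added for 2 h. Formazan was pelleted, PBS-washed, dissolved in isopropanol/0.4% HCl and read at 590 nm. Two parallel experiments were run. IC50 was taken as the concentration giving 50% of untreated-control absorbance.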

KM12 = test: Growth inhibition of human KM12 cells after 48 hrs; format: functional; conditions: KM12, 48 h
In short: (§1)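 NCI-60 human tumour cell line panel screen run at the US National Cancer Institute under its standard cytotoxicity protocol. It covers leukaemia, NSCLC, colon, CNS, melanoma, ovarian, renal, prostate and breast lines. An initial single-dose test was followed by five-dose testing with 48 h compound exposure.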

SF-268 = test: Growth inhibition of human SF268 cells after 48 hrs; format: functional; conditions: SF-268, 48 h; in short: as §1
[2] = Growth inhibition of human NCI-ADR-RES cells after 48 hrs; format: functional; in short: as §1
[3] = Growth inhibition of human BT549 cells after 48 hrs; format: functional; conditions: BT-549, 48 h; in short: as §1
[4] = Octanol-water partition coefficient, log P of the compound by HPLC analysis; format: physicochemical
In short: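 Lipophilicity was measured by reversed-phase HPLC on a Nucleosil C18 column with isocratic water/methanol (3:1) at 0.5 ml/min and UV detection at 230 and 245 nm. Dead time was set with thiourea (t0 0.728 min). Retention factor was k = (tR − t0)/t0, and log P came from a calibration against at least six reference compounds.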

T47D = test: Growth inhibition of human T47D cells after 48 hrs; format: functional
In short: (§2)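 Run by the NCI 58-cell-line screen under its standard cytotoxicity protocol. Compounds were first tested at a single dose, then at five doses. Cells were exposed to compound for 48 h.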

MCF7 [5] = test: Growth inhibition of human MCF7 cells after 48 hrs; format: functional; conditions: MCF7, 48 h; in short: as §1
HT-29 = test: Growth inhibition of human HT-29 cells after 48 hrs; format: functional; conditions: HT-29, 48 h; in short: as §1
SK-MEL-5 = test: Growth inhibition of human SK-MEL-5 cells after 48 hrs; format: functional; conditions: SK-MEL-5, 48 h; in short: as §2
DU-145 = test: Growth inhibition of human DU145 cells after 48 hrs; format: functional; conditions: DU-145, 48 h; in short: as §1
[6] = Growth inhibition of human OVCAR4 cells after 48 hrs; format: functional; conditions: OVCAR-4, 48 h; in short: as §1
[7] = Growth inhibition of human OVCAR8 cells after 48 hrs; format: functional; conditions: OVCAR-8, 48 h; in short: as §1
[8] = Growth inhibition of human RXF393 cells after 48 hrs; format: functional; conditions: RXF 393, 48 h; in short: as §1
CAKI-1 = test: Growth inhibition of human CAKI-1 cells after 48 hrs; format: functional; conditions: CAKI-1, 48 h; in short: as §1
ACHN = test: Growth inhibition of human ACHN cells after 48 hrs; format: functional; in short: as §1
Escherichia coli = test: Antimicrobial activity against Escherichia coli tolC assessed as inhibition at 20 ug/6 mm disk after 1 to 2 days by agar diffusion assay; format: functional
In short: (§3)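 Standard agar diffusion: 6-mm paper disks loaded with 20 µg of compound were placed on inoculated plates. Inhibition-zone diameter (mm) was read after 1 and 2 days of growth.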

SNB-19 = test: Growth inhibition of human SNB19 cells after 48 hrs; format: functional; conditions: SNB-19, 48 h, read-out: pLC50 (the source's name) (converted); in short: as §2
[9] = Growth inhibition of human SF539 cells after 48 hrs; format: functional; conditions: SF-539, 48 h; in short: as §1
MDA-MB-435 = test: Growth inhibition of human MDA-MB-435 cells after 48 hrs; format: functional; conditions: MDA-MB-435, 48 h; in short: as §1
[10] = Growth inhibition of human RPMI8226 cells after 48 hrs; format: functional; conditions: RPMI-8226, 48 h; in short: as §1
[11] = Growth inhibition of human EKVX cells after 48 hrs; format: functional; in short: as §1
Malme-3M = test: Growth inhibition of human MALME-3M cells after 48 hrs; format: functional; in short: as §1
[12] = Growth inhibition of human MOLT4 cells after 48 hrs; format: functional; conditions: MOLT-4, 48 h; in short: as §1
Saccharomyces cerevisiae = test: Antimicrobial activity against Saccharomyces cerevisiae assessed as inhibition at 20 ug/6 mm disk after 1 to 2 days by agar diffusion assay; format: functional; in short: as §3
SK-MEL-28 = test: Growth inhibition of human SK-MEL-28 cells after 48 hrs; format: functional; conditions: SK-MEL-28, 48 h; in short: as §1
SK-OV-3 = test: Growth inhibition of human SKOV3 cells after 48 hrs; format: functional; conditions: SK-OV-3, 48 h; in short: as §2
SNB-75 = test: Growth inhibition of human SNB75 cells after 48 hrs; format: functional; conditions: SNB-75, 48 h; in short: as §2
[13] = Growth inhibition of human Hs 578T cells after 48 hrs; format: functional; in short: as §1
786-0 = test: Growth inhibition of human 786-0 cells after 48 hrs; format: functional; conditions: 786-0, 48 h; in short: as §1
Staphylococcus aureus = test: Antimicrobial activity against Staphylococcus aureus assessed as inhibition at 20 ug/6 mm disk after 1 to 2 days by agar diffusion assay; format: functional; in short: as §3
[14] = read-out: pLC50 (the source's name) (converted)

**Q.** Which results are given for COc1ccc(N(CC(=O)NCCC[Te]c2ccccc2)C(=O)CCSC2=C(C)C(=O)c3ccccc3C2=O)cc1?
**A.** IC50 (MCF7 [1]): 7 µM; GI50 (KM12): 0.417 µM; CC50 (KM12; [14]): 5.13 µM; TGI (KM12; read-out: pTGI (converted)): 1.51 µM; GI50 (SF-268): 0.468 µM; CC50 (SF-268; [14]): 5.5 µM; TGI (SF-268; read-out: pTGI (converted)): 1.86 µM; GI50 [2]: 0.955 µM; LC50 [2]: 41.7 µM; TGI ([2]; read-out: pTGI (converted)): 5.01 µM; LC50 (concentration killing 50% of cells) [3]: 16.6 µM; logP [4]: 1.97; GI50 (T47D): 1.55 µM; TGI (T47D; read-out: pTGI (converted)): 3.55 µM; GI50 (MCF7 [5]): 0.49 µM; LC50 (concentration killing 50% of cells) (MCF7 [5]): 75.9 µM; TGI (MCF7 [5]; read-out: pTGI (converted)): 12 µM; GI50 (HT-29): 1.62 µM; CC50 (HT-29; [14]): 50.1 µM; TGI (HT-29; read-out: pTGI (converted)): 4.9 µM; GI50 (SK-MEL-5): 1.62 µM; CC50 (SK-MEL-5; [14]): 5.75 µM; TGI (SK-MEL-5; read-out: pTGI (converted)): 3.09 µM; GI50 (DU-145): 0.955 µM; LC50 (DU-145): 4.9 µM; TGI (DU-145; read-out: pTGI (converted)): 2.19 µM; GI50 [6]: 2.63 µM; LC50 [6]: 31.6 µM; TGI ([6]; read-out: pTGI (converted)): 10.2 µM; GI50 [7]: 0.589 µM; LC50 [7]: 30.9 µM; TGI ([7]; read-out: pTGI (converted)): 3.8 µM; GI50 [8]: 1.86 µM; LC50 [8]: 7.94 µM; TGI ([8]; read-out: pTGI (converted)): 3.8 µM; GI50 (CAKI-1): 3.09 µM; LC50 (CAKI-1): 21.4 µM; TGI (CAKI-1; read-out: pTGI (converted)): 6.17 µM; GI50 (ACHN): 1.35 µM; LC50 (ACHN): 6.76 µM; TGI (ACHN; read-out: pTGI (converted)): 3.02 µM; diameter of the inhibition zone (DIZ) (Escherichia coli): 12 mm; CC50 (SNB-19): 56.2 µM; GI50 [9]: 2.14 µM; CC50 [9, 14]: 7.08 µM; TGI ([9]; read-out: pTGI (converted)): 3.89 µM; GI50 (MDA-MB-435): 2.45 µM; CC50 (MDA-MB-435; [14]): 26.9 µM; TGI (MDA-MB-435; read-out: pTGI (converted)): 6.31 µM; GI50 [10]: 0.55 µM; CC50 [10, 14]: > 100 µM; TGI ([10]; read-out: pTGI (converted)): 3.09 µM; GI50 [11]: 0.38 µM; CC50 [11, 14]: > 100 µM; TGI ([11]; read-out: pTGI (converted)): 3.31 µM; GI50 (Malme-3M): 2.24 µM; CC50 (Malme-3M; [14]): 8.32 µM; TGI (Malme-3M; read-out: pTGI (converted)): 4.37 µM; GI50 [12]: 0.537 µM; CC50 [12, 14]: > 100 µM; TGI ([12]; read-out: pTGI (converted)): 3.55 µM; diameter of the inhibition zone (DIZ) (Saccharomyces cerevisiae): 0 mm; GI50 (SK-MEL-28): 2.09 µM; CC50 (SK-MEL-28; [14]): 12 µM; TGI (SK-MEL-28; read-out: pTGI (converted)): 4.68 µM; GI50 (SK-OV-3): 1.86 µM; CC50 (SK-OV-3; [14]): 8.71 µM; TGI (SK-OV-3; read-out: pTGI (converted)): 3.98 µM; GI50 (SNB-75): 1.82 µM; CC50 (SNB-75; [14]): 45.7 µM; TGI (SNB-75; read-out: pTGI (converted)): 6.92 µM; GI50 [13]: 1.78 µM; LC50 [13]: > 100 µM; GI50 (786-0): 2.09 µM; LC50 (786-0): 8.91 µM; TGI (786-0; read-out: pTGI (converted)): 4.37 µM; diameter of the inhibition zone (DIZ) (Staphylococcus aureus): 11 mm
